# Test system: Escherichia coli
# Test: Antimicrobial activity against Escherichia coli after 24 hrs by broth microdilution method
# Type: functional
# Settings: not given
# Method in brief: (§1)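 Broth microdilution. Bacteria were grown on Mueller-Hinton agar and diluted in Mueller-Hinton broth. Compounds were made as 1000 µg/mL stocks in 50% DMSO/H₂O and added to wells as two-fold dilutions starting at 500 µg/mL, then inoculated. Sealed plates were incubated at 37 °C for 24 h in a humid chamber. MIC was the lowest concentration with no visible turbidity.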
row,MIC [µg/mL],SMILES
1,1.34,Fc1ccc(Nc2c(-c3cnc4ccc(Br)cc4c3)nc3ccc(-c4nc5ccc(F)cc5[nH]4)cn23)cc1
2,2.13,O=[N+]([O-])c1ccc(-c2cnc(-c3ccc4nc(-c5c[nH]c6ccc(Br)cc56)c(Nc5ccc(F)cc5)n4c3)[nH]2)cc1
3,0.11,Fc1ccc(Nc2c(-c3c[nH]c4ccc(Br)cc34)nc3ccc(-c4nnc(-c5ccc(F)cc5)o4)cn23)cc1
4,14.5,Cc1ccc2[nH]cc(-c3nc4sc5cc(F)ccc5n4c3Nc3ccc(F)cc3)c2c1
5,0.14,Fc1ccc(Nc2c(-c3c[nH]c4ccc(F)cc34)nc3sc4cc(F)ccc4n23)cc1
6,0.35,Fc1ccc(Nc2c(-c3cnc4ccc(Br)cc4c3)nc3sc4cc(F)ccc4n23)cc1
7,6.11,Cc1ccc(-c2cnc(-c3ccc4nc(-c5c[nH]c6ccc(Br)cc56)c(Nc5ccc(F)cc5)n4c3)[nH]2)cc1

# Test system: Priestia megaterium
# Test: Antimicrobial activity against Bacillus megaterium after 24 hrs by broth microdilution method
# Type: functional
# Settings: not given
# Method in brief: as §1
row,MIC [µg/mL],SMILES
1,2.53,Fc1ccc(Nc2c(-c3cnc4ccc(Br)cc4c3)nc3ccc(-c4nc5ccc(F)cc5[nH]4)cn23)cc1
2,4.24,O=[N+]([O-])c1ccc(-c2cnc(-c3ccc4nc(-c5c[nH]c6ccc(Br)cc56)c(Nc5ccc(F)cc5)n4c3)[nH]2)cc1
3,1.97,Fc1ccc(Nc2c(-c3c[nH]c4ccc(Br)cc34)nc3ccc(-c4nnc(-c5ccc(F)cc5)o4)cn23)cc1
4,22.1,Cc1ccc2[nH]cc(-c3nc4sc5cc(F)ccc5n4c3Nc3ccc(F)cc3)c2c1
5,1.52,Fc1ccc(Nc2c(-c3c[nH]c4ccc(F)cc34)nc3sc4cc(F)ccc4n23)cc1
6,1.12,Fc1ccc(Nc2c(-c3cnc4ccc(Br)cc4c3)nc3sc4cc(F)ccc4n23)cc1
7,1.25,Cc1ccc(-c2cnc(-c3ccc4nc(-c5c[nH]c6ccc(Br)cc56)c(Nc5ccc(F)cc5)n4c3)[nH]2)cc1

# Test system: Staphylococcus aureus
# Test: Antimicrobial activity against Staphylococcus aureus after 24 hrs by broth microdilution method
# Type: functional
# Settings: not given
# Method in brief: as §1
row,MIC [µg/mL],SMILES
1,1.46,Fc1ccc(Nc2c(-c3cnc4ccc(Br)cc4c3)nc3ccc(-c4nc5ccc(F)cc5[nH]4)cn23)cc1
2,2.52,O=[N+]([O-])c1ccc(-c2cnc(-c3ccc4nc(-c5c[nH]c6ccc(Br)cc56)c(Nc5ccc(F)cc5)n4c3)[nH]2)cc1
3,0.31,Fc1ccc(Nc2c(-c3c[nH]c4ccc(Br)cc34)nc3ccc(-c4nnc(-c5ccc(F)cc5)o4)cn23)cc1
4,10.1,Cc1ccc2[nH]cc(-c3nc4sc5cc(F)ccc5n4c3Nc3ccc(F)cc3)c2c1
5,0.18,Fc1ccc(Nc2c(-c3c[nH]c4ccc(F)cc34)nc3sc4cc(F)ccc4n23)cc1
6,0.43,Fc1ccc(Nc2c(-c3cnc4ccc(Br)cc4c3)nc3sc4cc(F)ccc4n23)cc1
7,5.13,Cc1ccc(-c2cnc(-c3ccc4nc(-c5c[nH]c6ccc(Br)cc56)c(Nc5ccc(F)cc5)n4c3)[nH]2)cc1

# Test system: Aspergillus flavus
# Test: Antimicrobial activity against Aspergillus flavus after 48 hrs by broth microdilution method
# Type: functional
# Settings: not given
# Method in brief: (§2)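 Fungi were grown on Sabouraud dextrose agar. Inocula were prepared in Sabouraud liquid medium at 37 °C for 12 h, then diluted in RPMI-1640 with L-glutamine, MOPS-buffered at pH 7. Compounds were made as 1000 µg/mL stocks in 50% DMSO/H₂O and tested as two-fold dilutions from 500 µg/mL. Sealed plates were incubated at 37 °C for 48 h in a humid chamber. MIC was the lowest concentration without visible turbidity.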
row,MIC [µg/mL],SMILES
1,1.36,Fc1ccc(Nc2c(-c3cnc4ccc(Br)cc4c3)nc3ccc(-c4nc5ccc(F)cc5[nH]4)cn23)cc1
2,9.35,O=[N+]([O-])c1ccc(-c2cnc(-c3ccc4nc(-c5c[nH]c6ccc(Br)cc56)c(Nc5ccc(F)cc5)n4c3)[nH]2)cc1
3,3.13,Fc1ccc(Nc2c(-c3c[nH]c4ccc(Br)cc34)nc3ccc(-c4nnc(-c5ccc(F)cc5)o4)cn23)cc1
4,14.6,Cc1ccc2[nH]cc(-c3nc4sc5cc(F)ccc5n4c3Nc3ccc(F)cc3)c2c1
5,1.15,Fc1ccc(Nc2c(-c3c[nH]c4ccc(F)cc34)nc3sc4cc(F)ccc4n23)cc1
6,1.3,Fc1ccc(Nc2c(-c3cnc4ccc(Br)cc4c3)nc3sc4cc(F)ccc4n23)cc1
7,16.5,Cc1ccc(-c2cnc(-c3ccc4nc(-c5c[nH]c6ccc(Br)cc56)c(Nc5ccc(F)cc5)n4c3)[nH]2)cc1

# Test system: Candida albicans
# Test: Antimicrobial activity against Candida albicans after 48 hrs by broth microdilution method
# Type: functional
# Settings: not given
# Method in brief: as §2
row,MIC [µg/mL],SMILES
1,1.11,Fc1ccc(Nc2c(-c3cnc4ccc(Br)cc4c3)nc3ccc(-c4nc5ccc(F)cc5[nH]4)cn23)cc1
2,8.72,O=[N+]([O-])c1ccc(-c2cnc(-c3ccc4nc(-c5c[nH]c6ccc(Br)cc56)c(Nc5ccc(F)cc5)n4c3)[nH]2)cc1
3,2.54,Fc1ccc(Nc2c(-c3c[nH]c4ccc(Br)cc34)nc3ccc(-c4nnc(-c5ccc(F)cc5)o4)cn23)cc1
4,14.6,Cc1ccc2[nH]cc(-c3nc4sc5cc(F)ccc5n4c3Nc3ccc(F)cc3)c2c1
5,1.15,Fc1ccc(Nc2c(-c3c[nH]c4ccc(F)cc34)nc3sc4cc(F)ccc4n23)cc1
6,1.21,Fc1ccc(Nc2c(-c3cnc4ccc(Br)cc4c3)nc3sc4cc(F)ccc4n23)cc1
7,19.5,Cc1ccc(-c2cnc(-c3ccc4nc(-c5c[nH]c6ccc(Br)cc56)c(Nc5ccc(F)cc5)n4c3)[nH]2)cc1

# Test system: Pseudomonas aeruginosa
# Test: Antimicrobial activity against Pseudomonas aeruginosa after 24 hrs by broth microdilution method
# Type: functional
# Settings: not given
# Method in brief: as §1
row,MIC [µg/mL],SMILES
1,1.35,Fc1ccc(Nc2c(-c3cnc4ccc(Br)cc4c3)nc3ccc(-c4nc5ccc(F)cc5[nH]4)cn23)cc1
2,2.11,O=[N+]([O-])c1ccc(-c2cnc(-c3ccc4nc(-c5c[nH]c6ccc(Br)cc56)c(Nc5ccc(F)cc5)n4c3)[nH]2)cc1
3,0.21,Fc1ccc(Nc2c(-c3c[nH]c4ccc(Br)cc34)nc3ccc(-c4nnc(-c5ccc(F)cc5)o4)cn23)cc1
4,16.2,Cc1ccc2[nH]cc(-c3nc4sc5cc(F)ccc5n4c3Nc3ccc(F)cc3)c2c1
5,0.11,Fc1ccc(Nc2c(-c3c[nH]c4ccc(F)cc34)nc3sc4cc(F)ccc4n23)cc1
6,0.34,Fc1ccc(Nc2c(-c3cnc4ccc(Br)cc4c3)nc3sc4cc(F)ccc4n23)cc1
7,8.28,Cc1ccc(-c2cnc(-c3ccc4nc(-c5c[nH]c6ccc(Br)cc56)c(Nc5ccc(F)cc5)n4c3)[nH]2)cc1

# Test system: Candida parapsilosis
# Test: Antimicrobial activity against Candida parapsilosis after 48 hrs by broth microdilution method
# Type: functional
# Settings: Lodderomyces parapsilosis
# Method in brief: as §2
row,MIC [µg/mL],SMILES
1,1.22,Fc1ccc(Nc2c(-c3cnc4ccc(Br)cc4c3)nc3ccc(-c4nc5ccc(F)cc5[nH]4)cn23)cc1
2,6.22,O=[N+]([O-])c1ccc(-c2cnc(-c3ccc4nc(-c5c[nH]c6ccc(Br)cc56)c(Nc5ccc(F)cc5)n4c3)[nH]2)cc1
3,2.22,Fc1ccc(Nc2c(-c3c[nH]c4ccc(Br)cc34)nc3ccc(-c4nnc(-c5ccc(F)cc5)o4)cn23)cc1
4,16.5,Cc1ccc2[nH]cc(-c3nc4sc5cc(F)ccc5n4c3Nc3ccc(F)cc3)c2c1
5,1.24,Fc1ccc(Nc2c(-c3c[nH]c4ccc(F)cc34)nc3sc4cc(F)ccc4n23)cc1
6,1.13,Fc1ccc(Nc2c(-c3cnc4ccc(Br)cc4c3)nc3sc4cc(F)ccc4n23)cc1
7,18.4,Cc1ccc(-c2cnc(-c3ccc4nc(-c5c[nH]c6ccc(Br)cc56)c(Nc5ccc(F)cc5)n4c3)[nH]2)cc1

# Test system: Klebsiella aerogenes
# Test: Antimicrobial activity against Enterobacter aerogenes after 24 hrs by broth microdilution method
# Type: functional
# Settings: not given
# Method in brief: as §1
row,MIC [µg/mL],SMILES
1,1.55,Fc1ccc(Nc2c(-c3cnc4ccc(Br)cc4c3)nc3ccc(-c4nc5ccc(F)cc5[nH]4)cn23)cc1
2,2.35,O=[N+]([O-])c1ccc(-c2cnc(-c3ccc4nc(-c5c[nH]c6ccc(Br)cc56)c(Nc5ccc(F)cc5)n4c3)[nH]2)cc1
3,0.35,Fc1ccc(Nc2c(-c3c[nH]c4ccc(Br)cc34)nc3ccc(-c4nnc(-c5ccc(F)cc5)o4)cn23)cc1
4,14.6,Cc1ccc2[nH]cc(-c3nc4sc5cc(F)ccc5n4c3Nc3ccc(F)cc3)c2c1
5,0.23,Fc1ccc(Nc2c(-c3c[nH]c4ccc(F)cc34)nc3sc4cc(F)ccc4n23)cc1
6,0.51,Fc1ccc(Nc2c(-c3cnc4ccc(Br)cc4c3)nc3sc4cc(F)ccc4n23)cc1
7,6.22,Cc1ccc(-c2cnc(-c3ccc4nc(-c5c[nH]c6ccc(Br)cc56)c(Nc5ccc(F)cc5)n4c3)[nH]2)cc1

# Test system: Nannizzia gypsea
# Test: Antimicrobial activity against Microsporum gypseum after 48 hrs by broth microdilution method
# Type: functional
# Settings: not given
# Method in brief: as §2
row,MIC [µg/mL],SMILES
1,1.21,Fc1ccc(Nc2c(-c3cnc4ccc(Br)cc4c3)nc3ccc(-c4nc5ccc(F)cc5[nH]4)cn23)cc1
2,7.44,O=[N+]([O-])c1ccc(-c2cnc(-c3ccc4nc(-c5c[nH]c6ccc(Br)cc56)c(Nc5ccc(F)cc5)n4c3)[nH]2)cc1
3,4.25,Fc1ccc(Nc2c(-c3c[nH]c4ccc(Br)cc34)nc3ccc(-c4nnc(-c5ccc(F)cc5)o4)cn23)cc1
4,10.5,Cc1ccc2[nH]cc(-c3nc4sc5cc(F)ccc5n4c3Nc3ccc(F)cc3)c2c1
5,1.23,Fc1ccc(Nc2c(-c3c[nH]c4ccc(F)cc34)nc3sc4cc(F)ccc4n23)cc1
6,1.24,Fc1ccc(Nc2c(-c3cnc4ccc(Br)cc4c3)nc3sc4cc(F)ccc4n23)cc1
7,15.6,Cc1ccc(-c2cnc(-c3ccc4nc(-c5c[nH]c6ccc(Br)cc56)c(Nc5ccc(F)cc5)n4c3)[nH]2)cc1

# Test system: Enterococcus faecalis
# Test: Antimicrobial activity against Enterococcus faecalis after 24 hrs by broth microdilution method
# Type: functional
# Settings: not given
# Method in brief: as §1
row,MIC [µg/mL],SMILES
1,1.47,Fc1ccc(Nc2c(-c3cnc4ccc(Br)cc4c3)nc3ccc(-c4nc5ccc(F)cc5[nH]4)cn23)cc1
2,3.17,O=[N+]([O-])c1ccc(-c2cnc(-c3ccc4nc(-c5c[nH]c6ccc(Br)cc56)c(Nc5ccc(F)cc5)n4c3)[nH]2)cc1
3,0.37,Fc1ccc(Nc2c(-c3c[nH]c4ccc(Br)cc34)nc3ccc(-c4nnc(-c5ccc(F)cc5)o4)cn23)cc1
4,9.17,Cc1ccc2[nH]cc(-c3nc4sc5cc(F)ccc5n4c3Nc3ccc(F)cc3)c2c1
5,0.41,Fc1ccc(Nc2c(-c3c[nH]c4ccc(F)cc34)nc3sc4cc(F)ccc4n23)cc1
6,0.51,Fc1ccc(Nc2c(-c3cnc4ccc(Br)cc4c3)nc3sc4cc(F)ccc4n23)cc1
7,7.32,Cc1ccc(-c2cnc(-c3ccc4nc(-c5c[nH]c6ccc(Br)cc56)c(Nc5ccc(F)cc5)n4c3)[nH]2)cc1

# Reference: ChEMBL document CHEMBL1773057, “Design, synthesis and in vitro antimicrobial evaluation of novel Imidazo[1,2-a]pyridine and imidazo[2,1-b][1,3]benzothiazole motifs” (2011)
